Assay results collected from several papers.
Each line is one published result; the experiments were not run side by side.
Tspo: Translocator protein (Tspo, Rattus norvegicus, UniProt P16257)
ADRA1A: Alpha-1A adrenergic receptor (ADRA1A, Homo sapiens, UniProt P35348)
HRH2: Histamine H2 receptor (HRH2, Homo sapiens, UniProt P25021)

`CCCCC(=O)[C@@]12C[C@@H]1[C@@H](n1ccc3c(NC)nc(C#Cc4ccc(Cl)s4)nc31)[C@H](O)[C@@H]2O` has a Ki of > 10000 nM (Tspo; ligand displacement; radioligand).
`O=C1c2ccccc2CCCN1CCCCN1CCN(c2ccccn2)CC1` has a Ki of 867 nM (ADRA1A; ligand displacement; radioligand).
`Cc1c(C)c2c(c(C)c1O)CCC(C)(COc1ccc(CC3SC(=O)NC3=O)cc1)O2` (stereo not shown) gave a Ki of 26200 nM (Peroxisome proliferator-activated receptor delta (PPARD, Homo sapiens, UniProt Q03181); cell-free assay).
`CC[C@H](NC(=O)[C@H](CS(=O)(=O)CC1CC1)N[C@@H](c1ccc(F)cc1)C(F)(F)F)C(=O)C(=O)NC1CC1` gave a Ki of 0.13 nM (Cathepsin S (CTSS, Homo sapiens, UniProt P25774); enzyme activity; inhibitor; fluorescence; with preincubation).
`COc1ccc2c(c1)C(=O)N(CCN1CCN(c3ccccc3OC)CC1)C2` has a Ki of 15.9 nM (ADRA1A; ligand displacement; radioligand).
For `CC1=C(/C=C/C(C)=C/C=C/C(C)=C/c2cc(/C=C/C=C(C)/C=C/C3=C(C)CCCC3(C)C)cc[n+]2CCO)C(C)(C)CCC1`, the Ki was 2900 nM (Sterol 26-hydroxylase, mitochondrial (CYP27A1, Homo sapiens, UniProt Q02318); enzyme activity; inhibitor).
The Ki of `CNC(=O)[C@@]12C[C@@H]1[C@@H](n1cnc3c(NC)nc(C#Cc4ccccc4Cl)nc31)[C@H](O)[C@@H]2O` is reported as > 10000 nM (Tspo; ligand displacement; radioligand).
`C[C@H]1Oc2cc(cnc2N)-c2c(nn(C)c2C#N)CN(C)C(=O)c2ccc(F)cc21` gave a Ki of 10.3 nM (Focal adhesion kinase 1 (PTK2, Homo sapiens, UniProt Q05397); cell-free assay; lysate).
`CNC(=O)[C@@]12C[C@@H]1[C@@H](n1cnc3c(NC)nc(C#Cc4ccc(F)c(F)c4)nc31)[C@H](O)[C@@H]2O` gave a Ki of > 10000 nM (Tspo; ligand displacement; radioligand).
The Ki of `O=C(c1cccc(/N=N/c2cccc(OCCCN3CCCCC3)c2)c1)N1CCCC1` is reported as > 10000 nM (HRH2; ligand displacement; radioligand).
`Cc1nc2cc(OCCCCN3CCN(c4cccc(Cl)c4Cl)CC3)ccc2s1` gave a Ki of 680 nM (HRH2; ligand displacement; radioligand).
`CN1CC(Oc2cnc(C#N)cc2-c2ccn3nc(NC(=O)C4CC4)cc3c2)C1` has a Ki of 95 nM (Receptor-interacting serine/threonine-protein kinase 2 (RIPK2, Homo sapiens, UniProt O43353); enzyme activity; inhibitor).
The Ki of `O=C1c2ccccc2CCN1CCCCN1CCN(c2ccccn2)CC1` is reported as 555 nM (ADRA1A; ligand displacement; radioligand).
`OCCCN1CC[C@@H]2C[C@H]1c1cc(-c3ccc(C(F)(F)F)cc3)ccc12` has a Ki of 1990 nM (ADRA1A; ligand displacement; radioligand).
`O[C@@H]1[C@H](O)[C@@H]2C[C@@H]2[C@H]1n1cnc2c(NCc3cccc(Cl)c3)ncnc21` has a Ki of > 10000 nM (Tspo; ligand displacement; radioligand).
For `CC(C)c1nc2cc(OCCCCN3CCN(c4cccc5c4OCCO5)CC3)ccc2s1`, the Ki was 240 nM (HRH2; ligand displacement; radioligand).
